≈ marks a conversion by molar mass, not a printed value.
Legend:
MDA-MB-231 = experiment: Cytotoxicity against human MDA-MB-231 cells after 24 hrs by MTT assay; assay type: functional; details: MDA-MB-231, 24 h, read-out: ID50 (the source's name)
Outline: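 MDA-MB-231 cells (ATCC) were cultured in Leibovitz's L-15 with 10% FCS. Cells were seeded at 4 or 8×10^3/well and attached overnight at 37 °C. Compounds dissolved in methanol and diluted in medium were added for 24 h in duplicate, with a methanol blank. MTT (5 mg/mL stock) was added for 4 h, formazan taken up in DMSO, and A550 recorded.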

[1] = Cytotoxicity against human Hs 578T cells after 24 hrs by MTT assay; assay type: functional; details: read-out: ID50 (the source's name)
Outline: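 Hs578T cells (ATCC) were maintained in DMEM with 10% FCS, 1% glutamine and 10 μg/mL insulin. Cells were seeded at 4 or 8×10^3/well and allowed to adhere overnight at 37 °C. They were exposed 24 h, in duplicate, to compounds in methanol diluted with medium, with a methanol blank. MTT (5 mg/mL stock) was added for 4 h, formazan dissolved in DMSO, and A550 measured.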

[2] = Cytotoxicity against human U87MG cells after 24 hrs by MTT assay; assay type: functional, U-87MG ATCC; details: U-87 MG, read-out: ID50 (the source's name)
Outline: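 U87-MG glioblastoma cells (ATCC) were grown in MEM with 10% FCS, 1% sodium pyruvate and 1% nonessential amino acids. Cells were seeded at 4 or 8×10^3/well and adhered overnight at 37 °C. They were exposed 24 h, in duplicate, to methanol-dissolved compounds diluted in medium, with a methanol blank. MTT (5 mg/mL stock) was added for 4 h, formazan dissolved in DMSO, and absorbance read at 550 nm.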

HT-1080 = experiment: Cytotoxicity against human HT1080 cells after 24 hrs by MTT assay; assay type: functional; details: HT-1080, 24 h, read-out: ID50 (the source's name)
Outline: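 HT-1080 cells (ATCC) were kept in DMEM with 10% FCS, 1% glutamine and 1% vitamins at 37 °C, 5% CO2. Cells were seeded at 4 or 8×10^3/well and attached overnight, then exposed for 24 h in duplicate to methanol-dissolved compounds diluted in medium, with a methanol blank. MTT (5 mg/mL stock) was given for 4 h, formazan solubilized in DMSO, and absorbance read at 550 nm.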

[3] = Cytotoxicity against human IMR90 cells after 24 hrs by MTT assay; assay type: cell-based, IMR-90; details: read-out: ID50
Outline: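 IMR-90 embryonic fibroblasts (ATCC) were grown in DMEM with 10% FCS and 1% glutamine at 37 °C, 5% CO2. Cells were plated at 4 or 8×10^3/well and attached overnight. They were treated 24 h, in duplicate, with compounds from methanol stocks diluted in medium, with a methanol blank. MTT (5 mg/mL stock) was added for 4 h, formazan dissolved in DMSO, and read at 550 nm.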

[4] = Cytotoxicity against HUVEC after 24 hrs by MTT assay; assay type: cell-based; details: human, read-out: ID50
Outline: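 Primary HUVEC from newborns, grown in DMEM/medium 199 with 20% FCS, 10 mM HEPES, heparin and ECGS at 37 °C, 5% CO2. Cells were seeded at 4 or 8×10^3/well and attached overnight. Compounds were added from methanol solutions diluted in medium, with a methanol blank, for 24 h in duplicate. MTT (5 mg/mL stock) was added for 4 h, formazan dissolved in DMSO, and A550 read.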

Compound | IC50 (MDA-MB-231) [µg/mL] | IC50 [1] [µg/mL] | IC50 [2] [µg/mL] | IC50 (HT-1080) [µg/mL] | CC50 at 24 h [3] [µg/mL] | CC50 at 24 h [4] [µg/mL]
CC1(C)C[C@](C)(CO)c2c1ccc(CO)c2CO | > 10 | > 10 | > 10 | > 10 | > 10 | > 10
CC(=O)O[C@H]1C[C@@H](C)[C@@H]2COC[C@@]3(C)CC(C)(C)[C@H]1[C@]23O | > 10 | > 10 | > 10 | > 10 | > 10 | > 10
Cc1ccc2c(c1CO)[C@@](C)(CO)C[C@@]2(C)CO | > 10 | > 10 | > 10 | > 10 | > 10 | > 10
CC(=O)O[C@H]1C[C@@H](C)[C@@H](C=O)[C@@]2(O)[C@@H]1C(C)(C)C[C@]2(C)C=O | 1 (≈ 3.22 µM) | 5 (≈ 16.1 µM) | 5 (≈ 16.1 µM) | 10 (≈ 32.2 µM) | 10 (≈ 32.2 µM) | 10 (≈ 32.2 µM)
CC(=O)O[C@H]1C[C@@H](C)[C@@H]2[C@H](O)OC[C@@]3(C)CC(C)(C)[C@H]1[C@]23O | > 10 | > 10 | > 10 | > 10 | > 10 | > 10
CC(=O)O[C@H]1C[C@@H](C)[C@H](C=O)[C@]2(O)[C@@H]1C(C)(C)C[C@@]2(C)C=O | 0.1 (≈ 0.322 µM) | 1 (≈ 3.22 µM) | 1 (≈ 3.22 µM) | 5 (≈ 16.1 µM) | 10 (≈ 32.2 µM) | 5 (≈ 16.1 µM)
Cc1ccc2c(c1C=O)[C@@](C)(C=O)CC2(C)C | 10 (≈ 43.4 µM) | 1 (≈ 4.34 µM) | 5 (≈ 21.7 µM) | 1 (≈ 4.34 µM) | 10 (≈ 43.4 µM) | 5 (≈ 21.7 µM)
CC(=O)O[C@H]1C[C@@H](C)[C@H](C(=O)O)[C@@]2(O)[C@@H]1C(C)(C)C[C@]2(C)C=O | > 10 | > 10 | > 10 | > 10 | > 10 | > 10
C[C@@H]1C[C@H](O)[C@H]2C(C)(C)C[C@]3(C)COC[C@@H]1[C@@]23O | > 10 | > 10 | > 10 | > 10 | > 10 | > 10
CC(=O)O[C@H]1C[C@@H](C)[C@@H]2COC(C)(C)OC[C@@]3(C)CC(C)(C)[C@H]1[C@]23O | > 10 | > 10 | > 10 | > 10 | > 10 | > 10
CC(=O)O[C@H]1C[C@@H](C)[C@@H]2C(=O)OC[C@@]3(C)CC(C)(C)[C@H]1[C@]23O | > 10 | > 10 | > 10 | > 10 | > 10 | > 10
C[C@@H]1CC=C2C(=C1C=O)[C@@](C)(C=O)CC2(C)C | 0.1 (≈ 0.43 µM) | 1 (≈ 4.3 µM) | 1 (≈ 4.3 µM) | 1 (≈ 4.3 µM) | 1 (≈ 4.3 µM) | 1 (≈ 4.3 µM)
CC(=O)O[C@H]1C[C@@H](C)[C@@H]2[C@@H](O)[C@H](O)[C@@]3(C)CC(C)(C)[C@H]1[C@]23O | > 10 | > 10 | > 10 | > 10 | > 10 | > 10
CC(=O)O[C@H]1C[C@@H](C)[C@H](CO)C2=C1C(C)(C)C[C@]2(C)CO | > 10 | > 10 | > 10 | > 10 | > 10 | > 10
CC(=O)O[C@H]1C[C@@H](C)[C@@H]2COC(=O)[C@@]3(C)CC(C)(C)[C@H]1[C@]23O | > 10 | > 10 | > 10 | > 10 | > 10 | > 10
CC(=O)O[C@H]1C[C@@H](C)[C@H](C=O)[C@@]2(O)[C@@H]1C(C)(C)C[C@]2(C)C=O [BOTRYDIAL] | 1 (≈ 3.22 µM) | 1 (≈ 3.22 µM) | 1 (≈ 3.22 µM) | 1 (≈ 3.22 µM) | 10 (≈ 32.2 µM) | 1 (≈ 3.22 µM)
CC(=O)O[C@H]1C[C@@H](C)[C@H](C(=O)O)[C@@]2(O)[C@@H]1C(C)(C)C[C@]2(C)C(=O)O [BOTRYDIOIC ACID] | > 10 | > 10 | > 10 | > 10 | > 10 | > 10
CC(=O)O[C@H]1C[C@@H](C)[C@H](CO)[C@@]2(O)[C@@H]1C(C)(C)C[C@]2(C)CO [BOTRYDIOL] | > 10 | > 10 | > 10 | > 10 | > 10 | > 10
CC(=O)O[C@H]1C[C@@H](C)C(C=O)=C2[C@@H]1C(C)(C)C[C@]2(C)CO [BOTRYENALOL] | > 10 | > 10 | > 10 | > 10 | > 10 | > 10
CC(=O)O[C@H]1C[C@@H](C)C(C=O)=C2[C@@H]1C(C)(C)C[C@]2(C)C=O [BOTRYENEDIAL] | 10 (≈ 34.2 µM) | 10 (≈ 34.2 µM) | 10 (≈ 34.2 µM) | 10 (≈ 34.2 µM) | > 10 | 10 (≈ 34.2 µM)
CC(=O)O[C@H]1C[C@@H](C)[C@H](C(=O)O)[C@@]2(O)[C@@H]1C(C)(C)C[C@]2(C)CO [BOTRYOLOIC ACID] | > 10 | > 10 | > 10 | > 10 | > 10 | > 10
CC(=O)O[C@H]1C[C@@H](C)[C@@H]2[C@@H](O)OC[C@@]3(C)CC(C)(C)[C@H]1[C@]23O [DIHYDROBOTRYDIAL] | > 10 | > 10 | > 10 | > 10 | > 10 | > 10
COC(=O)[C@H]1[C@H](C)C[C@H](OC(C)=O)[C@H]2C(C)(C)C[C@](C)(C(=O)OC)[C@@]12O [DIMETHYL BOTRYDIOATE] | > 10 | > 10 | > 10 | > 10 | > 10 | > 10
COC(=O)[C@@]1(C)CC(C)(C)[C@@H]2[C@@H](OC(C)=O)C[C@@H](C)[C@H](C=O)[C@@]21O [METHYL ACETYLBOTRYALOATE] | > 10 | > 10 | > 10 | > 10 | > 10 | > 10
COC(=O)[C@@]1(C)CC(C)(C)[C@@H]2[C@@H](O)C[C@@H](C)[C@H](C=O)[C@@]21O [METHYL BOTRYALOATE] | > 10 | > 10 | > 10 | > 10 | > 10 | > 10
COC(=O)[C@@]1(C)CC(C)(C)[C@H]2C1=C(C=O)[C@H](C)C[C@@H]2O [METHYL BOTRYENALOATE] | > 10 | > 10 | > 10 | > 10 | > 10 | > 10
C=CC1=C(/C(=C\C)CO)[C@@](C)(CO)CC1(C)C [SECOBOTRYTRIENDIOL] | > 10 | > 10 | > 10 | > 10 | > 10 | > 10

Reference: ChEMBL document CHEMBL1150672, “Chemical transformations on botryane skeleton. Effect on the cytotoxic activity” (J Nat Prod, 2003)
